Reference: ChEMBL document CHEMBL1811758, “Inhibition of monoamine oxidase by C5-substituted phthalimide analogues” (Bioorg Med Chem, 2011)

Experiments:
[1] = target: T1, Amine oxidase [flavin-containing] B (Homo sapiens, UniProt P27338); experiment: Inhibition of human recombinant MAOB expressed in insect cells using kynuramine substrate by fluorescence spectroscopy
T1 sequence (P27338 whole entry): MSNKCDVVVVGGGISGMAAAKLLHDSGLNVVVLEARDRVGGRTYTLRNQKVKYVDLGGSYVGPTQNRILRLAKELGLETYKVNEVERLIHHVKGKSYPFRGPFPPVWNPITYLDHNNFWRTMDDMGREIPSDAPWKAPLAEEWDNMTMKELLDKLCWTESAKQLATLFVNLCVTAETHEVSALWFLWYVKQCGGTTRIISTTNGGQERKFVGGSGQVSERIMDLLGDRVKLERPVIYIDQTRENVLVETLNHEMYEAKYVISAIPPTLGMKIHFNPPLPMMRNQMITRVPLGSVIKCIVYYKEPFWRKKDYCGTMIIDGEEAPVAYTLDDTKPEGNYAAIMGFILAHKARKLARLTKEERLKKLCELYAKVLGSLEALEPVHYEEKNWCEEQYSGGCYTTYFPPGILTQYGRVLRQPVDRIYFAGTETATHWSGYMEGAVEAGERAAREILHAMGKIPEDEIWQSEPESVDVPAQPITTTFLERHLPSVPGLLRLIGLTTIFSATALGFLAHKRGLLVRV

[2] = species: Homo sapiens; experiment: Selectivity index, ratio of Ki for human recombinant MAOA to Ki for human recombinant MAOB
How it was run: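 Recombinant human MAO-A and MAO-B from baculovirus-infected insect-cell microsomes. Kynuramine at 45 µM (A) or 30 µM (B) final, in 100 mM potassium phosphate pH 7.4 made isotonic with KCl. 37 °C for 20 min, stopped with NaOH; 4-hydroxyquinoline fluorescence read at ex 310/em 400 nm. IC50 from 9–10 concentrations, duplicate. Ki = IC50/(1+[S]/Km), Km 16.1 (A), 22.7 µM (B); ratio Ki(A)/Ki(B).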

[3] = target: T2, Amine oxidase [flavin-containing] A (Homo sapiens, UniProt P21397); experiment: Inhibition of human recombinant MAOA expressed in insect cells using kynuramine substrate using Cheng and Prusoff equation by fluorescence spectroscopy
T2 sequence (P21397 whole entry): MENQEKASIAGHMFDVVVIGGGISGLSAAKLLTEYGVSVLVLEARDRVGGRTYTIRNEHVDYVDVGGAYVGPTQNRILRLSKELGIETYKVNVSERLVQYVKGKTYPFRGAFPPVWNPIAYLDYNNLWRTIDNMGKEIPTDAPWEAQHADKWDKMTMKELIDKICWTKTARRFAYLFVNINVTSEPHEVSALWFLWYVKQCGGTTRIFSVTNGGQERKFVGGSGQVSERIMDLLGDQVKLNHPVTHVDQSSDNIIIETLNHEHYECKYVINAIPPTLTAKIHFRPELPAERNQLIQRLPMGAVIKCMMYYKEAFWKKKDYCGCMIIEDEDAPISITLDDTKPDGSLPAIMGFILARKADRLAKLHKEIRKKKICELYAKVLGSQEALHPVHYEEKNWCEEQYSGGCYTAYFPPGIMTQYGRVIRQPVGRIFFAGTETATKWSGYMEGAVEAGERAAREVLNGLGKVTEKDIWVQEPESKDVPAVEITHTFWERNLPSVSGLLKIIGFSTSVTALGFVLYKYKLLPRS

[4] = target: T2, Amine oxidase [flavin-containing] A; experiment: Inhibition of human recombinant MAOA expressed in insect cells using kynuramine substrate by fluorescence spectroscopy
[5] = target: T1, Amine oxidase [flavin-containing] B; experiment: Inhibition of human recombinant MAOB expressed in insect cells using kynuramine substrate using Cheng and Prusoff equation by fluorescence spectroscopy
[6] = target: T2, Amine oxidase [flavin-containing] A; experiment: Inhibition of human recombinant MAOA expressed in insect cells using kynuramine substrate at 100 uM by fluorescence spectroscopy
How it was run: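 MAO-A (insect-cell microsomes) was incubated with kynuramine (45 µM final) for 20 min at 37 °C in isotonic phosphate buffer, pH 7.4, with inhibitor at a maximum tested concentration of 100 µM. The reaction was stopped with NaOH, and 4-hydroxyquinoline was read fluorometrically (ex 310/em 400 nm). Percent inhibition is the mean of duplicates.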

[7] = target: T1, Amine oxidase [flavin-containing] B; experiment: Inhibition of human recombinant MAOB expressed in insect cells using kynuramine substrate at 100 uM by fluorescence spectroscopy
How it was run: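 Single-point MAO-B assay: inhibitor at a maximum of 100 µM, kynuramine 30 µM final, 20 min at 37 °C in isotonic 100 mM potassium phosphate, pH 7.4. NaOH was added to stop the reaction, and 4-hydroxyquinoline was measured by fluorescence (ex 310/em 400 nm). Duplicate determinations were made, with percent inhibition reported.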

[8] = target: T2, Amine oxidase [flavin-containing] A; experiment: Reversible inhibition of human recombinant MAOA expressed in insect cells using kynuramine substrate by Lineweaver-Burk plot
How it was run: (§1)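 Kynuramine at 15, 30, 60 and 90 µM; MAO-A at 0.015 mg/mL in the reaction; inhibitor at 0, 1.7, 3.4 and 6.8 µM. Reactions ran in isotonic potassium phosphate (100 mM, pH 7.4) at 37 °C for 20 min and were stopped with NaOH. Initial rates were read by 4-hydroxyquinoline fluorescence (ex 310/em 400 nm) and plotted double-reciprocally.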

[9] = target: T1, Amine oxidase [flavin-containing] B; experiment: Competitive inhibition of human recombinant MAOB expressed in insect cells using kynuramine substrate by Lineweaver-Burk plot
How it was run: (§2)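 Initial MAO-B rates (0.015 mg/mL enzyme) were measured at kynuramine 15, 30, 60 and 90 µM, without inhibitor and with 0.625, 1.25 or 2.5 µM inhibitor. Incubation was 20 min at 37 °C in isotonic 100 mM potassium phosphate, pH 7.4, followed by NaOH stop. 4-Hydroxyquinoline fluorescence (ex 310/em 400 nm) was read, and Lineweaver–Burk plots were drawn.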

[10] = target: T1, Amine oxidase [flavin-containing] B; experiment: Reversible inhibition of human recombinant MAOB expressed in insect cells using kynuramine substrate by Lineweaver-Burk plot; how it was run: as §2
[11] = target: T2, Amine oxidase [flavin-containing] A; experiment: Competitive inhibition of human recombinant MAOA expressed in insect cells using kynuramine substrate by Lineweaver-Burk plot; how it was run: as §1
[12] = target: T1, Amine oxidase [flavin-containing] B; experiment: Time dependent inhibition of human recombinant MAOB expressed in insect cells at 5 uM preincubated 0 to 60 mins before kynuramine substrate addition by fluorescence spectroscopy
How it was run: (§3)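 Enzyme (0.03 mg/mL) was preincubated with inhibitor for 0, 15, 30 or 60 min at 37 °C in isotonic 100 mM potassium phosphate, pH 7.4. Preincubation inhibitor was 13.42 µM for MAO-A and 5.00 µM for MAO-B. Kynuramine was then added (45 µM for MAO-A, 30 µM for MAO-B), giving final enzyme 0.015 mg/mL and final inhibitor 6.71 µM (A) or 2.5 µM (B). After 15 min at 37 °C and NaOH stop, 4-hydroxyquinoline fluorescence was read, in triplicate.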

[13] = target: T2, Amine oxidase [flavin-containing] A; experiment: Time dependent inhibition of human recombinant MAOA expressed in insect cells at 13.42 uM preincubated 0 to 60 mins before kynuramine substrate addition by fluorescence spectroscopy; how it was run: as §3

Compound | IC50 [1] | Ratio Ki [2] | Ki [3] | IC50 [4] | Ki [5] | other results
O=C1NC(=O)c2ccccc21 [PHTHALIMIDE] | 134 µM |  |  |  |  | 
O=C1NC(=O)c2cc(Oc3ccc4ccccc4c3)ccc21 | 0.033 µM | 17 | 0.2 µM | 0.92 µM | 0.01 µM | 
O=C1NC(=O)c2cc(OCCCc3ccccc3)ccc21 | 0.05 µM | 21 | 0.46 µM | 1.73 µM | 0.02 µM | 
O=C1c2ccccc2C(=O)N1Cc1ccccc1 |  |  |  |  |  | inhibition (INH) ([6]; 100 µM): Not Active; inhibition at 100 µM [7]: 20.2%
O=C1NC(=O)c2cc(OC/C=C/c3ccccc3)ccc21 | 0.046 µM | 120 | 2.37 µM | 8.99 µM | 0.02 µM | 
O=C1c2ccccc2C(=O)N1c1ccccc1 [N-PHENYL-PHTHALIMIDE] |  |  |  |  |  | inhibition at 100 µM [6]: 10.5%; inhibition at 100 µM [7]: 50.3%
O=C1NC(=O)c2cc(Oc3ccccc3)ccc21 | 2.49 µM | 1 | 1.54 µM | 5.85 µM | 1.07 µM | inhibition (INH) [8]: Active; inhibition (INH) [9]: Active; inhibition (INH) [10]: Active; inhibition (INH) [11]: Active; TDI [12]: Not Active; TDI [13]: Not Active
O=C1NC(=O)c2cc(Oc3ccc(Br)cc3)ccc21 | 0.055 µM | 12 | 0.285 µM | 1.08 µM | 0.024 µM | 
